Experimental data reported in ChEMBL document CHEMBL4689842, “EUbOPEN Chemogenomics Library wave 1” (2021).

Test system: HEK-293T
Assay: Multiplex assay against HEK293T;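 as to Population Tubulin-Different-Phenotype (%): share of the cells with healthy nuclei that show this phenotype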
Assay type: toxicity, cell-based
Details: human
Outline: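 With compound added, live cells were imaged on a CQ1 microscope at 37°C and 5% CO2; staining with Hoechst33342, BioTracker Green Microtubule Cytoskeleton Dye, MitoTracker Red and Annexin V Alexa Fluor 680 had been done at seeding. The CellPathfinder machine-learning gating scheme split cells into Hoechst high-intensity objects or normal cells, normal cells into healthy, pyknosed or fragmented nuclei, and pyknosed cells into mitotic or apoptotic. The tubulin, mitochondrial-mass and membrane-permeability phenotypes are per cents of healthy-nucleus cells.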

[1] = 12 h, 1 µM, compound concentration 1 uM, replicate 1
[2] = 12 h, 1 µM, compound concentration 1 uM, replicate 2
[3] = 12 h, 10 µM, compound concentration 10 uM, replicate 1
[4] = 12 h, 10 µM, compound concentration 10 uM, replicate 2
[5] = 24 h, 1 µM, compound concentration 1 uM, replicate 1
[6] = 24 h, 1 µM, compound concentration 1 uM, replicate 2
[7] = 24 h, 10 µM, compound concentration 10 uM, replicate 1
[8] = 24 h, 10 µM, compound concentration 10 uM, replicate 2
[9] = 48 h, 1 µM, compound concentration 1 uM, replicate 1
[10] = 48 h, 1 µM, compound concentration 1 uM, replicate 2
[11] = 48 h, 10 µM, compound concentration 10 uM, replicate 1
[12] = 48 h, 10 µM, compound concentration 10 uM, replicate 2

CCOc1cc(N2CCC(O)CC2)ccc1Nc1ncc2c(n1)N(C1CCCC1)CCC(=O)N2C
Population Apoptotic (%) [1]: 17%
Population Fragmented Nuclei (%) [1]: 18%
Population Healthy Nuclei (%) [1]: 58%
Population Hoechst High Intensity Objects (%) [1]: 13%
Population Membrane Permeable-Phenotype (%) [1]: 3%
Population Mitochondria Different-Phenotype (%) [1]: 5%
Population Mitotic Cells (%) [1]: 82%
Population Normal (%) [1]: 86%
Population Pyknosed Nuclei (%) [1]: 22%
Population Tubulin-Different-Phenotype (%) [1]: 3%
Total Cell Count [1]: 614
Population Apoptotic (%) [2]: 4%
Population Fragmented Nuclei (%) [2]: 6%
Population Healthy Nuclei (%) [2]: 87%
Population Hoechst High Intensity Objects (%) [2]: 2%
Population Membrane Permeable-Phenotype (%) [2]: 1%
Population Mitochondria Different-Phenotype (%) [2]: 15%
Population Mitotic Cells (%) [2]: 95%
Population Normal (%) [2]: 97%
Population Pyknosed Nuclei (%) [2]: 5%
Population Tubulin-Different-Phenotype (%) [2]: 5%
Total Cell Count [2]: 1724
Population Apoptotic (%) [3]: 14%
Population Fragmented Nuclei (%) [3]: 18%
Population Healthy Nuclei (%) [3]: 62%
Population Hoechst High Intensity Objects (%) [3]: 13%
Population Membrane Permeable-Phenotype (%) [3]: 4%
Population Mitochondria Different-Phenotype (%) [3]: 5%
Population Mitotic Cells (%) [3]: 85%
Population Normal (%) [3]: 86%
Population Pyknosed Nuclei (%) [3]: 19%
Population Tubulin-Different-Phenotype (%) [3]: 4%
Total Cell Count [3]: 550
Population Apoptotic (%) [4]: 8%
Population Fragmented Nuclei (%) [4]: 9%
Population Healthy Nuclei (%) [4]: 86%
Population Hoechst High Intensity Objects (%) [4]: 1%
Population Membrane Permeable-Phenotype (%) [4]: 0%
Population Mitotic Cells (%) [4]: 92%
Population Normal (%) [4]: 98%
Population Pyknosed Nuclei (%) [4]: 4%
Population Tubulin-Different-Phenotype (%) [4]: 2%
Total Cell Count [4]: 1779
Population Apoptotic (%) [5]: 19%
Population Fragmented Nuclei (%) [5]: 16%
Population Healthy Nuclei (%) [5]: 73%
Population Hoechst High Intensity Objects (%) [5]: 7%
Population Membrane Permeable-Phenotype (%) [5]: 2%
Population Mitochondria Different-Phenotype (%) [5]: 4%
Population Mitotic Cells (%) [5]: 80%
Population Normal (%) [5]: 92%
Population Pyknosed Nuclei (%) [5]: 9%
Population Tubulin-Different-Phenotype (%) [5]: 3%
Total Cell Count [5]: 619
Population Apoptotic (%) [6]: 4%
Population Fragmented Nuclei (%) [6]: 26%
Population Healthy Nuclei (%) [6]: 72%
Population Hoechst High Intensity Objects (%) [6]: 3%
Population Membrane Permeable-Phenotype (%) [6]: 0%
Population Mitochondria Different-Phenotype (%) [6]: 3%
Population Mitotic Cells (%) [6]: 95%
Population Normal (%) [6]: 96%
Population Pyknosed Nuclei (%) [6]: 1%
Population Tubulin-Different-Phenotype (%) [6]: 1%
Total Cell Count [6]: 2649
Population Apoptotic (%) [7]: 19%
Population Fragmented Nuclei (%) [7]: 13%
Population Healthy Nuclei (%) [7]: 76%
Population Hoechst High Intensity Objects (%) [7]: 6%
Population Membrane Permeable-Phenotype (%) [7]: 8%
Population Mitochondria Different-Phenotype (%) [7]: 5%
Population Mitotic Cells (%) [7]: 80%
Population Normal (%) [7]: 93%
Population Pyknosed Nuclei (%) [7]: 9%
Population Tubulin-Different-Phenotype (%) [7]: 2%
Total Cell Count [7]: 597
Population Apoptotic (%) [8]: 0%
Population Fragmented Nuclei (%) [8]: 27%
Population Healthy Nuclei (%) [8]: 70%
Population Hoechst High Intensity Objects (%) [8]: 3%
Population Membrane Permeable-Phenotype (%) [8]: 2%
Population Mitochondria Different-Phenotype (%) [8]: 0%
Population Mitotic Cells (%) [8]: 100%
Population Normal (%) [8]: 96%
Population Pyknosed Nuclei (%) [8]: 1%
Total Cell Count [8]: 3112

Cl.Cl.Nc1ncnc2c1c(-c1cccc(OCc3ccccc3)c1)cn2[C@H]1C[C@@H](CN2CCC2)C1
Population Apoptotic (%) [1]: 69%
Population Fragmented Nuclei (%) [1]: 13%
Population Healthy Nuclei (%) [1]: 17%
Population Hoechst High Intensity Objects (%) [1]: 24%
Population Membrane Permeable-Phenotype (%) [1]: 5%
Population Mitochondria Different-Phenotype (%) [1]: 94%
Population Mitotic Cells (%) [1]: 30%
Population Normal (%) [1]: 75%
Population Pyknosed Nuclei (%) [1]: 68%
Population Tubulin-Different-Phenotype (%) [1]: 88%
Total Cell Count [1]: 270
Population Apoptotic (%) [2]: 56%
Population Fragmented Nuclei (%) [2]: 5%
Population Healthy Nuclei (%) [2]: 23%
Population Hoechst High Intensity Objects (%) [2]: 10%
Population Membrane Permeable-Phenotype (%) [2]: 2%
Population Mitochondria Different-Phenotype (%) [2]: 97%
Population Mitotic Cells (%) [2]: 43%
Population Normal (%) [2]: 89%
Population Pyknosed Nuclei (%) [2]: 71%
Population Tubulin-Different-Phenotype (%) [2]: 97%
Total Cell Count [2]: 199
Population Fragmented Nuclei (%) [3]: 18%
Population Healthy Nuclei (%) [3]: 12%
Population Hoechst High Intensity Objects (%) [3]: 20%
Population Membrane Permeable-Phenotype (%) [3]: 3%
Population Mitochondria Different-Phenotype (%) [3]: 100%
Population Normal (%) [3]: 79%
Population Pyknosed Nuclei (%) [3]: 69%
Population Tubulin-Different-Phenotype (%) [3]: 84%
Total Cell Count [3]: 264
Population Apoptotic (%) [4]: 95%
Population Fragmented Nuclei (%) [4]: 21%
Population Healthy Nuclei (%) [4]: 6%
Population Hoechst High Intensity Objects (%) [4]: 23%
Population Membrane Permeable-Phenotype (%) [4]: 9%
Population Mitochondria Different-Phenotype (%) [4]: 81%
Population Mitotic Cells (%) [4]: 4%
Population Normal (%) [4]: 77%
Population Pyknosed Nuclei (%) [4]: 71%
Population Tubulin-Different-Phenotype (%) [4]: 54%
Total Cell Count [4]: 213
Population Apoptotic (%) [5]: 70%
Population Fragmented Nuclei (%) [5]: 14%
Population Healthy Nuclei (%) [5]: 18%
Population Hoechst High Intensity Objects (%) [5]: 25%
Population Membrane Permeable-Phenotype (%) [5]: 0%
Population Mitochondria Different-Phenotype (%) [5]: 100%
Population Mitotic Cells (%) [5]: 29%
Population Normal (%) [5]: 75%
Population Pyknosed Nuclei (%) [5]: 67%
Total Cell Count [5]: 260
Population Apoptotic (%) [6]: 67%
Population Fragmented Nuclei (%) [6]: 7%
Population Healthy Nuclei (%) [6]: 43%
Population Hoechst High Intensity Objects (%) [6]: 5%
Population Membrane Permeable-Phenotype (%) [6]: 4%
Population Mitochondria Different-Phenotype (%) [6]: 93%
Population Mitotic Cells (%) [6]: 32%
Population Normal (%) [6]: 94%
Population Pyknosed Nuclei (%) [6]: 49%
Population Tubulin-Different-Phenotype (%) [6]: 91%
Total Cell Count [6]: 213
Population Apoptotic (%) [7]: 92%
Population Fragmented Nuclei (%) [7]: 17%
Population Healthy Nuclei (%) [7]: 9%
Population Hoechst High Intensity Objects (%) [7]: 22%
Population Membrane Permeable-Phenotype (%) [7]: 0%
Population Mitochondria Different-Phenotype (%) [7]: 100%
Population Mitotic Cells (%) [7]: 7%
Population Normal (%) [7]: 77%
Population Pyknosed Nuclei (%) [7]: 73%
Population Tubulin-Different-Phenotype (%) [7]: 80%
Total Cell Count [7]: 278
Population Apoptotic (%) [8]: 100%
Population Fragmented Nuclei (%) [8]: 23%
Population Healthy Nuclei (%) [8]: 11%
Population Hoechst High Intensity Objects (%) [8]: 26%
Population Membrane Permeable-Phenotype (%) [8]: 5%
Population Mitochondria Different-Phenotype (%) [8]: 89%
Population Mitotic Cells (%) [8]: 0%
Population Normal (%) [8]: 73%
Population Pyknosed Nuclei (%) [8]: 64%
Population Tubulin-Different-Phenotype (%) [8]: 68%
Total Cell Count [8]: 227
Population Apoptotic (%) [9]: 74%
Population Fragmented Nuclei (%) [9]: 20%
Population Healthy Nuclei (%) [9]: 21%
Population Hoechst High Intensity Objects (%) [9]: 30%
Population Membrane Permeable-Phenotype (%) [9]: 0%
Population Mitochondria Different-Phenotype (%) [9]: 97%
Population Mitotic Cells (%) [9]: 25%
Population Normal (%) [9]: 70%
Population Pyknosed Nuclei (%) [9]: 57%
Population Tubulin-Different-Phenotype (%) [9]: 78%
Total Cell Count [9]: 250
Population Apoptotic (%) [10]: 64%
Population Fragmented Nuclei (%) [10]: 6%
Population Healthy Nuclei (%) [10]: 71%
Population Hoechst High Intensity Objects (%) [10]: 11%
Population Membrane Permeable-Phenotype (%) [10]: 1%
Population Mitochondria Different-Phenotype (%) [10]: 87%
Population Mitotic Cells (%) [10]: 35%
Population Normal (%) [10]: 88%
Population Pyknosed Nuclei (%) [10]: 22%
Population Tubulin-Different-Phenotype (%) [10]: 93%
Total Cell Count [10]: 263
Population Apoptotic (%) [11]: 93%
Population Fragmented Nuclei (%) [11]: 25%
Population Healthy Nuclei (%) [11]: 1%
Population Hoechst High Intensity Objects (%) [11]: 19%
Population Membrane Permeable-Phenotype (%) [11]: 0%
Population Mitochondria Different-Phenotype (%) [11]: 100%
Population Mitotic Cells (%) [11]: 6%
Population Normal (%) [11]: 80%
Population Pyknosed Nuclei (%) [11]: 73%
Population Tubulin-Different-Phenotype (%) [11]: 33%
Total Cell Count [11]: 315
Population Apoptotic (%) [12]: 98%
Population Fragmented Nuclei (%) [12]: 34%
Population Healthy Nuclei (%) [12]: 17%
Population Hoechst High Intensity Objects (%) [12]: 12%
Population Mitotic Cells (%) [12]: 1%
Population Normal (%) [12]: 87%
Population Pyknosed Nuclei (%) [12]: 48%
Population Tubulin-Different-Phenotype (%) [12]: 88%
Total Cell Count [12]: 234
